Rows were chosen to be rich in hits. Some 4% of all compounds tested hit in one or more screens of this group.
NTR1 ag: activates human neurotensin receptor 1 | P30989 | NTR1-U2OS beta-arrestin-GFP spot imaging, agonist mode | activation, % at 20 µM | hit rate 0.17% among 330,000 | AID 493036;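 active means activation at or above 40% of the spot to cytoplasm intensity ratio, with at least 20 cells analyzed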
Target sequence (P30989 whole entry, looked up): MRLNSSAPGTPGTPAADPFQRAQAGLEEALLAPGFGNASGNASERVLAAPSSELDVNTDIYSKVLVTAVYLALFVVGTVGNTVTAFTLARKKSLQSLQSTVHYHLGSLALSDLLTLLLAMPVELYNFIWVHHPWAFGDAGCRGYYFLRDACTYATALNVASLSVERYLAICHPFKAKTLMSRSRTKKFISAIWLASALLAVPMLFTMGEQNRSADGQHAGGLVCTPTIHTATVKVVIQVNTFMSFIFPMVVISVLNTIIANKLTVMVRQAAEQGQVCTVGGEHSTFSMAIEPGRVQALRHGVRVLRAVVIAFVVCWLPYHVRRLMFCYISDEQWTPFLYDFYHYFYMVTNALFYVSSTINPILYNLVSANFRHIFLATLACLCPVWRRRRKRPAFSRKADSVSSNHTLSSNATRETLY
CHO parental Ca: counter-screen for OX1R antagonists: effect in parental CHO cells; hit rate 0.63% among 330,000; inhibition, % at 5.6 µM; parental CHO-K1, ATP-induced calcium, Fluo-8 fluorescence; AID 463079;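 active means inhibition above that plate's mean sample inhibition plus 3 SD, cut at about 26% in these data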
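Measured by: calcium-sensitive Fluo-8 fluorescence / Test system: CHO parental line / Controls: ATP-challenged DMSO wells low, unchallenged DMSO wells high / Measure: % inhibition / Compound: single nominal dose of 5.6 µM per compound / Replicates: single well per compound, no replicates / Reagent: ATP as calcium-mobilizing challenge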
OX1R antag-1: human HCRTR1 antagonism; O43613; CHO/OX1R cells, Fluo-8 calcium fluorescence, orexin A; inhibition, % at 5 µM; hit rate 0.43% among 330,000;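 active means inhibition above its plate's threshold, mean inhibition of all tested compounds on the plate plus 3 SD, cut at about 37% in these data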
OX1R antag-2: OX1R (human) antagonism; hit rate 1.8% among 330,000; OX1R-expressing cells, FRET antagonist read-out; inhibition, % at 6.6 µM; O43613; AID 485270; in the data active means inhibition mostly above about 38%, no sharp cut-off; inactive means mostly below about 40%
TAAR1 agonist: agonists of human TAAR1. CHO RD-HGA16 TAAR1, Fluo-8 calcium fluorescence; vehicle wells 0%, saturating PEA agonist 100%. activation, % at 3 µM. hit rate 0.99% among 360,000. AID 624467;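 active means activation above the mean activation of all test compounds in the run plus 3 SD, cut at about 38% in these data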
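Benchmarks: low control DMSO, high control PEA (EC100); System: CHO RD-HGA16 cells carrying human TAAR1 plus Gα16; Detection: Fluo-8 fluorescence, 5 s baseline then 140 s kinetic read; Schedule: 17-24 h plating, Fluo-8 75 min 37 °C, 30 min RT; Read-out basis: % activation from peak over basal fluorescence ratio, DMSO-to-PEA scaled.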
TAAR1 antag: human TAAR1 antagonism | CHO RD-HGA16 TAAR1, Fluo-8 calcium fluorescence, antagonist | inhibition, % at 3 µM | hit rate 1.5% among 360,000 | Q96RJ0;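 active means inhibition above a per-plate cutoff, the mean inhibition of test compounds on that plate plus 3 SD, cut at about 49% in these data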
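Test system: CHO RD-HGA16 cells bearing hTAAR1 | Reagent: β-PEA, EC80 | Compound dosing: 3 µM, single point | Schedule: Dye loading 75 min at 37 °C, then 30 min room temperature | Signal: Calcium fluorescence with Fluo-8 | Evaluation: Percent inhibition of PEA-evoked calcium signal, max/basal emission ratio | Control set: DMSO-only wells and EC80 β-PEA-stimulated wells | Repeats: Singlicate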
TAAR1 ag confirm: human TAAR1 agonism, confirmed; shares compounds with TAAR1 agonist; CHO RD-HGA16 TAAR1, Fluo-8 calcium fluorescence; scaled: DMSO 0%, maximal phenethylamine 100%; activation, % at 3 µM; hit rate 82% among 2,400;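 active means activation above a cutoff set at the run's mean compound activation plus 3 SD, cut at about 39% in these data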
Ga16 nonsel ag: nonselective agonist in parental cells, TAAR1 agonist counter-screen | shares compounds with TAAR1 agonist | CHO-Ga16 parental, Fluo-8 calcium fluorescence; normalized to maximal ATP response, DMSO zero | activation, % at 3 µM | hit rate 50% among 2,400 | AID 651787;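 active means activation above the run cutoff, the mean activation over all tested wells plus 3 SD, cut at about 12% in these data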
TAAR1 desensitize: TAAR1 response desensitization, agonist counter-screen | shares compounds with TAAR1 agonist | CHO RD-HGA16 hTAAR1, Fluo-8 calcium, beta-PEA response inhibition | inhibition, % at 3 µM | hit rate 46% among 2,400 | AID 651951;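 active means inhibition above the run cutoff, the mean inhibition of all test compounds plus 3 SD, cut at about 49% in these data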;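 further: beta-PEA stimulus applied at its EC80; loss of beta-PEA calcium signal after compound pretreatment read as receptor desensitization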
Ga16 nonsel ant: nonselective Ga16 antagonism, counter-screen | shares compounds with TAAR1 agonist | CHO-Ga16 ATP-induced calcium, Fluo-8 fluorescence | inhibition, % at 3 µM | hit rate 39% among 2,400;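 active means inhibition above the plate's mean compound inhibition plus 3 SD, computed per plate, cut at about 22% in these data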
Numbers stand for hits; – = inactive; · = no result shown.

SMILES	NTR1 ag	CHO parental Ca	OX1R antag-1	OX1R antag-2	TAAR1 agonist	TAAR1 antag	TAAR1 ag confirm	Ga16 nonsel ag	TAAR1 desensitize	Ga16 nonsel ant
O=C1NC(=O)C(CCc2ccncc2)(Cc2ccc3c(c2)OCO3)C(=O)N1CCc1ccccc1 (stereo not drawn)	–	–	–	–	–	49	·	·	·	·
Cc1nc2ccccc2c(=O)n1-c1ccc(Cl)cc1[N+](=O)[O-]	–	–	–	–	–	–	·	·	·	·
COc1cc(OC)c(OC)cc1CNCCc1ccc(F)cc1	–	·	·	·	–	–	·	·	·	·
CC(C)N=C(NC(C)C)N1CC1	·	·	·	·	–	–	·	·	·	·
CC(C)c1ccc(C2NCc3ccccc3-n3cccc32)cc1 (stereo not drawn)	–	·	·	·	–	63	·	·	·	·
COC(=O)C1=C(c2ccc(Cl)c(C(F)(F)F)c2)C[C@@H]2CC[C@H]1N2C(=O)N1CCC(O)(c2ccc(Cl)cc2)CC1	–	–	–	–	–	–	·	·	·	·
CN1CCCN(C(=O)COc2ccc(F)cc2F)CC1	–	–	–	–	–	–	·	·	·	·
NCCc1ccc(O)cc1	–	–	–	–	118.2	88.9	98.7	–	94.2	–
C/C=C(\C)C(=O)OC1C(C)=C2C(C1OC(=O)CCCCC)C(C)(OC(C)=O)CC(OC(=O)CCC)C1(O)C2OC(=O)C1(C)O (stereo not drawn)	–	101	101	–	·	·	·	·	·	·
COc1ccccc1N	·	·	·	·	–	–	·	·	·	·
CCOc1ccc([N+](=O)[O-])cc1CNCCc1ccccc1	–	–	–	–	51.8	–	65.7	–	50.5	–
N[C@@H]1C[C@H]1c1ccccc1	–	–	–	–	80.0	78.2	98.6	–	85.8	–
O=P1(NCCCn2cc[n+](Cc3nc4ccccc4[nH]3)c2)C=C(c2ccccc2)OC(c2ccccc2)=C1	–	–	–	–	–	–	·	·	·	·
Cc1ccc(-c2cc(-c3ccc(C)cc3)[n+](-c3ccccc3)c(-c3ccc(C)cc3)c2)cc1	–	71	91	–	·	·	·	·	·	·
O=c1[nH]c(O)c(N=Nc2cc(C(F)(F)F)ccc2Cl)c(=O)[nH]1	–	–	–	–	–	–	·	·	·	·
c1ccc2cc(CC3=NCCN3)ccc2c1	–	–	–	–	87.1	66.1	98.1	–	86.7	–
COC(=O)C1=C(c2ccc3ccccc3c2)C[C@@H]2CC[C@H]1N2C(=O)NCCNC(C)=O	–	–	–	–	·	·	·	·	·	·
COC(=O)C1=C(C(=O)OC)C2OC1c1cc3ccccc3cc12	·	·	·	·	–	58	·	·	·	·
CCN1C(=O)NC(=O)/C(=C\c2cn(CC(=O)N3CCCC3)c3ccccc23)C1=O	–	–	–	–	–	–	·	·	·	·
CC(Cc1ccccc1)NC(=O)/C=C/C(=O)O (stereo not drawn)	–	–	–	–	·	·	·	–	·	–
COC(=O)C1=C(c2ccc(OC)c(OC)c2)C[C@@H]2CC[C@H]1N2C(=O)N1CCCC1	–	–	–	–	–	–	·	·	·	·
O=C(C[N+]12CCC(CC1)C(CO)C2)c1ccc([N+](=O)[O-])cc1 (stereo not drawn)	–	–	–	59	–	–	·	·	·	·
CN1CCN(Cc2c(F)cccc2Cl)CC1	–	·	·	·	–	–	·	·	·	·
CCC(C)n1c(O)c(C=NCCc2ccccc2)c(=O)[nH]c1=S (stereo not drawn)	–	–	–	–	68.8	–	59.9	–	–	–
Cc1cccc(CCNCc2cc3cc(C)cc(C)c3[nH]c2=O)c1	–	–	–	–	107.6	77.9	101.8	–	90.4	–
C[C@@H]1CN(C2CCC(C#N)(c3ccc(F)cc3)CC2)CC[C@]1(C(=O)O)c1ccccc1 (stereo partly drawn)	–	–	–	–	–	–	·	·	·	·
CC1([N+](=O)[O-])COP(=O)(NCc2cccnc2)OC1 (stereo not drawn)	·	·	·	·	–	–	·	·	·	·
Cc1ccccc1CCNCc1ccc(Br)cc1	–	–	–	–	70.5	50.1	93.0	13.7	66.6	–

High-throughput results deposited in PubChem by several laboratories.
